Laboratory results from ChEMBL document CHEMBL1124326, “Synthesis and P-388 antitumor properties of the four diastereomeric 1-hydroxy-3,4-diaminocyclohexane-Cl2PtII complexes” (J Med Chem, 1989).
Values joined by “and” are separate entries in the source; they are usually repeats but may differ in a detail not shown here. Equal values may be shown once.

How the values were obtained:
Assay type in all cases: functional, organism-based
[1] = system: Mus musculus; experiment: Antineoplastic activity in P-388-infected CDF1 mice, administered intraperitoneally at a dose (10 mg/kg), calculated as Percent treated /control (T/C).
In short: (§1)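 P-388 leukaemia cells (1 × 10^6 per animal) implanted into the peritoneal cavity of CDF1 recipient mice. Drug reconstituted in 0.3% Klucel and given ip on a day 1 schedule. Survival checked daily for at least 30 days; survival time expressed as percent treated/control (T/C).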

[2] = system: Mus musculus; experiment: Antineoplastic activity in P-388-tumor cell infected CDF1 mice, administered intraperitoneally at a dose (10 mg/kg), calculated as Median survival time (MST); in short: as §1
[3] = system: Mus musculus; experiment: Antineoplastic activity in P-388-tumor cell infected CDF1 mice, administered intraperitoneally at a dose (3mg/kg), calculated as Median survival time (MST); in short: as §1
[4] = system: Mus musculus; experiment: Antineoplastic activity in P-388-infected CDF1 mice, administered intraperitoneally at a dose (3mg/kg), calculated as Percent treated /control (T/C).; in short: as §1
[5] = system: Mus musculus; experiment: Antineoplastic activity in P-388-tumor cell infected CDF1 mice, administered intraperitoneally at a dose (6 mg/kg), calculated as Median survival time (MST); in short: as §1
[6] = system: Mus musculus; experiment: Antineoplastic activity in P-388-infected CDF1 mice, administered intraperitoneally at a dose (1.5 mg/kg), calculated as Percent treated /control (T/C).; in short: as §1
[7] = system: Mus musculus; experiment: Antineoplastic activity in P-388-tumor cell infected CDF1 mice, administered intraperitoneally at a dose (1.5 mg/kg), calculated as Median survival time (MST); in short: as §1
[8] = system: Mus musculus; experiment: Antineoplastic activity in P-388-infected CDF1 mice, administered intraperitoneally at a dose (6 mg/kg), calculated as Percent treated /control (T/C).; in short: as §1

| Substance | T/C [1] | MST [2] | MST [3] | T/C [4] | MST [5] | T/C [6] | MST [7] | T/C [8] |
| --- | --- | --- | --- | --- | --- | --- | --- | --- |
| 1-Hydroxy-3,4-diaminocyclohexane-Cl2-Platinum II Complex | 161% and 141% | 15.8 days and 13.8 days |  |  |  |  |  |  |
| CISPLATIN |  |  | 18.5 days | 188% | 24.5 days | 158% | 15.5 days | 249% |
